Test results: ChEMBL document CHEMBL5608214, “Novel tetrasubstituted 5-Arylamino pyrazoles able to interfere with angiogenesis and Ca2+ mobilization” (Eur J Med Chem, 2024)
Calls of active or inactive are those of the source. No cut-off for these calls is given here.

system: not listed separately; assay: Antiproliferative activity against human GM06114 cells assessed as cell growth at 10 uM incubated for 48 hrs by MTT assay relative to control; assay type: toxicity, cell-based; details: read-out: Activity
Summary of the method: (§1)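 Cells in DMEM with 10 % FBS, 2 mM glutamine and pen-strep, 37 °C, 5 % CO₂, plated to reach 80–90 % confluence at endpoint. At 16 h, compounds were added from a 10 mM DMSO stock to 10 μM final. After 48 h, MTT (2 mg/mL in PBS) was added for 4 h, formazan dissolved in DMSO, and OD read at 570 nm. Results are % of solvent control; three runs, six replicates each, mean ± SD.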

Row | SMILES | viability at 48 h, 10 µM [%]
1 | CCOC(=O)c1c(Nc2ccccc2Cl)nn(CC(O)c2ccccc2)c1N (stereo not drawn) | 63
2 | CCOC(=O)c1c(Nc2ccc(Cl)c(Cl)c2)nn(CC(O)c2ccccc2)c1N (stereo not drawn) | 77
3 | CCCC(O)Cn1nc(Nc2ccccc2Cl)c(C(=O)OCC)c1N (stereo not drawn) | 85
4 | CCCC(O)Cn1nc(Nc2cccc3ccccc23)c(C(=O)OCC)c1N (stereo not drawn) | 104
5 | CCCC(O)Cn1nc(Nc2ccc(OC)cc2)c(C(=O)OCC)c1N (stereo not drawn) | 75
6 | CCOC(=O)c1c(Nc2cccc(C(F)(F)F)c2)nn(CC(O)c2ccccc2)c1N (stereo not drawn) | 80
7 | CCCC(O)Cn1nc(Nc2ccc(Cl)c(Cl)c2)c(C(=O)OCC)c1N (stereo not drawn) | 87

system: HUVEC; assay: Anti-angiogenetic activity in human HUVEC cells assessed as number of tube branching points at 10 uM incubated for 12 hrs by microscopy; assay type: functional; details: not given
Summary of the method: (§2)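 HUVEC seeded at 2 × 10⁴ cells/well onto gelled Matrigel (mixed 1:1 with EGM-2, set 30 min at 37 °C). Cells were exposed to test agents at 10 μM for 12 h with no stimulus; untreated wells served as control. Tube long axis and branching points were counted in 10 random fields per well at 10× (Angiogenesis Analyzer), giving mean tube length per well. Mean of at least three independent experiments.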

Row | SMILES | Activity
8 | CCOC(=O)c1c(Nc2ccc(C)cc2)nn(CC(O)c2ccccc2)c1N (stereo not drawn) | 17
9 | CCCC(O)Cn1nc(Nc2cccc3ccccc23)c(C(=O)OCC)c1N (stereo not drawn) | <15

system: A549; assay: Antiproliferative activity against human A549 cells assessed as cell growth at 10 uM incubated for 48 hrs by MTT assay relative to control; assay type: functional; details: read-out: Activity; summary of the method: as §1

Row | SMILES | growth at 10 µM [%]
10 | CCOC(=O)c1c(Nc2ccccc2Cl)nn(CC(O)c2ccccc2)c1N (stereo not drawn) | 72
11 | CCOC(=O)c1c(Nc2ccc(Cl)c(Cl)c2)nn(CC(O)c2ccccc2)c1N (stereo not drawn) | 70
12 | CCCC(O)Cn1nc(Nc2ccccc2Cl)c(C(=O)OCC)c1N (stereo not drawn) | 106
13 | CCCC(O)Cn1nc(Nc2cccc3ccccc23)c(C(=O)OCC)c1N (stereo not drawn) | 86
14 | CCCC(O)Cn1nc(Nc2ccc(OC)cc2)c(C(=O)OCC)c1N (stereo not drawn) | 98
15 | CCOC(=O)c1c(Nc2cccc(C(F)(F)F)c2)nn(CC(O)c2ccccc2)c1N (stereo not drawn) | 88
16 | CCCC(O)Cn1nc(Nc2ccc(Cl)c(Cl)c2)c(C(=O)OCC)c1N (stereo not drawn) | 94

system: MCF7; assay: Antiproliferative activity against human MCF7 cells assessed as cell growth at 10 uM incubated for 48 hrs by MTT assay relative to control; assay type: functional; details: read-out: Activity; summary of the method: as §1

Row | SMILES | growth at 10 µM [%]
17 | CCOC(=O)c1c(Nc2ccccc2Cl)nn(CC(O)c2ccccc2)c1N (stereo not drawn) | 112
18 | CCOC(=O)c1c(Nc2ccc(Cl)c(Cl)c2)nn(CC(O)c2ccccc2)c1N (stereo not drawn) | 88
19 | CCCC(O)Cn1nc(Nc2ccccc2Cl)c(C(=O)OCC)c1N (stereo not drawn) | 110
20 | CCCC(O)Cn1nc(Nc2cccc3ccccc23)c(C(=O)OCC)c1N (stereo not drawn) | 109
21 | CCCC(O)Cn1nc(Nc2ccc(OC)cc2)c(C(=O)OCC)c1N (stereo not drawn) | 109
22 | CCOC(=O)c1c(Nc2cccc(C(F)(F)F)c2)nn(CC(O)c2ccccc2)c1N (stereo not drawn) | 99
23 | CCCC(O)Cn1nc(Nc2ccc(Cl)c(Cl)c2)c(C(=O)OCC)c1N (stereo not drawn) | 107

system: HUVEC; assay: Anti-angiogenetic activity in human HUVEC cells assessed as reduction in tube branching at 10 uM incubated for 12 hrs by microscopy; assay type: functional, cell-based; details: not given; summary of the method: as §2

Row | SMILES | Activity
24 | CCCC(O)Cn1nc(Nc2ccc(OC)cc2)c(C(=O)OCC)c1N (stereo not drawn) | Active
25 | CCCC(O)Cn1nc(Nc2ccc(Cl)c(Cl)c2)c(C(=O)OCC)c1N (stereo not drawn) | Active

system: HUVEC; assay: Anti-angiogenetic activity in human HUVEC cells assessed as reduction in tube length at 10 uM incubated for 12 hrs by microscopy; assay type: functional, cell-based; details: not given; summary of the method: as §2

Row | SMILES | Activity
26 | CCCC(O)Cn1nc(Nc2ccc(OC)cc2)c(C(=O)OCC)c1N (stereo not drawn) | Active
27 | CCCC(O)Cn1nc(Nc2ccc(Cl)c(Cl)c2)c(C(=O)OCC)c1N (stereo not drawn) | Active

system: HeLa; assay: Antiproliferative activity against human HeLa cells assessed as cell growth at 10 uM incubated for 48 hrs by MTT assay relative to control; assay type: functional; details: read-out: Activity; summary of the method: as §1

Row | SMILES | growth at 10 µM [%]
28 | CCOC(=O)c1c(Nc2ccccc2Cl)nn(CC(O)c2ccccc2)c1N (stereo not drawn) | 98
29 | CCOC(=O)c1c(Nc2ccc(Cl)c(Cl)c2)nn(CC(O)c2ccccc2)c1N (stereo not drawn) | 74
30 | CCCC(O)Cn1nc(Nc2ccccc2Cl)c(C(=O)OCC)c1N (stereo not drawn) | 116
31 | CCCC(O)Cn1nc(Nc2cccc3ccccc23)c(C(=O)OCC)c1N (stereo not drawn) | 82
32 | CCCC(O)Cn1nc(Nc2ccc(OC)cc2)c(C(=O)OCC)c1N (stereo not drawn) | 111
33 | CCOC(=O)c1c(Nc2cccc(C(F)(F)F)c2)nn(CC(O)c2ccccc2)c1N (stereo not drawn) | 107
34 | CCCC(O)Cn1nc(Nc2ccc(Cl)c(Cl)c2)c(C(=O)OCC)c1N (stereo not drawn) | 119

system: SK-OV-3; assay: Antiproliferative activity against human SK-OV-3 cells assessed as cell growth at 10 uM incubated for 48 hrs by MTT assay relative to control; assay type: functional; details: read-out: Activity; summary of the method: as §1

Row | SMILES | growth at 10 µM [%]
35 | CCOC(=O)c1c(Nc2ccccc2Cl)nn(CC(O)c2ccccc2)c1N (stereo not drawn) | 100
36 | CCOC(=O)c1c(Nc2ccc(Cl)c(Cl)c2)nn(CC(O)c2ccccc2)c1N (stereo not drawn) | 111
37 | CCCC(O)Cn1nc(Nc2ccccc2Cl)c(C(=O)OCC)c1N (stereo not drawn) | 102
38 | CCCC(O)Cn1nc(Nc2cccc3ccccc23)c(C(=O)OCC)c1N (stereo not drawn) | 108
39 | CCCC(O)Cn1nc(Nc2ccc(OC)cc2)c(C(=O)OCC)c1N (stereo not drawn) | 110
40 | CCOC(=O)c1c(Nc2cccc(C(F)(F)F)c2)nn(CC(O)c2ccccc2)c1N (stereo not drawn) | 108
41 | CCCC(O)Cn1nc(Nc2ccc(Cl)c(Cl)c2)c(C(=O)OCC)c1N (stereo not drawn) | 116

system: MDA-MB-231; assay: Antiproliferative activity against human MDA-MB-231 cells assessed as cell growth at 10 uM incubated for 48 hrs by MTT assay relative to control; assay type: functional; details: read-out: Activity; summary of the method: as §1

Row | SMILES | growth at 10 µM [%]
42 | CCOC(=O)c1c(Nc2ccccc2Cl)nn(CC(O)c2ccccc2)c1N (stereo not drawn) | 115
43 | CCOC(=O)c1c(Nc2ccc(Cl)c(Cl)c2)nn(CC(O)c2ccccc2)c1N (stereo not drawn) | 144
44 | CCCC(O)Cn1nc(Nc2ccccc2Cl)c(C(=O)OCC)c1N (stereo not drawn) | 107
45 | CCCC(O)Cn1nc(Nc2cccc3ccccc23)c(C(=O)OCC)c1N (stereo not drawn) | 106
46 | CCCC(O)Cn1nc(Nc2ccc(OC)cc2)c(C(=O)OCC)c1N (stereo not drawn) | 143
47 | CCOC(=O)c1c(Nc2cccc(C(F)(F)F)c2)nn(CC(O)c2ccccc2)c1N (stereo not drawn) | 162
48 | CCCC(O)Cn1nc(Nc2ccc(Cl)c(Cl)c2)c(C(=O)OCC)c1N (stereo not drawn) | 176

system: HepG2; assay: Antiproliferative activity against human HepG2 cells assessed as cell growth at 10 uM incubated for 48 hrs by MTT assay relative to control; assay type: functional; details: read-out: Activity; summary of the method: as §1

Row | SMILES | growth at 10 µM [%]
49 | CCOC(=O)c1c(Nc2ccccc2Cl)nn(CC(O)c2ccccc2)c1N (stereo not drawn) | 111
50 | CCOC(=O)c1c(Nc2ccc(Cl)c(Cl)c2)nn(CC(O)c2ccccc2)c1N (stereo not drawn) | 100
51 | CCCC(O)Cn1nc(Nc2ccccc2Cl)c(C(=O)OCC)c1N (stereo not drawn) | 119
52 | CCCC(O)Cn1nc(Nc2cccc3ccccc23)c(C(=O)OCC)c1N (stereo not drawn) | 104
53 | CCCC(O)Cn1nc(Nc2ccc(OC)cc2)c(C(=O)OCC)c1N (stereo not drawn) | 110
54 | CCOC(=O)c1c(Nc2cccc(C(F)(F)F)c2)nn(CC(O)c2ccccc2)c1N (stereo not drawn) | 131
55 | CCCC(O)Cn1nc(Nc2ccc(Cl)c(Cl)c2)c(C(=O)OCC)c1N (stereo not drawn) | 116

system: SK-BR-3; assay: Antiproliferative activity against human SK-BR-3 cells assessed as cell growth at 10 uM incubated for 48 hrs by MTT assay relative to control; assay type: functional; details: read-out: Activity; summary of the method: as §1

Row | SMILES | growth at 10 µM [%]
56 | CCOC(=O)c1c(Nc2ccccc2Cl)nn(CC(O)c2ccccc2)c1N (stereo not drawn) | 117
57 | CCOC(=O)c1c(Nc2ccc(Cl)c(Cl)c2)nn(CC(O)c2ccccc2)c1N (stereo not drawn) | 111
58 | CCCC(O)Cn1nc(Nc2ccccc2Cl)c(C(=O)OCC)c1N (stereo not drawn) | 121
59 | CCCC(O)Cn1nc(Nc2cccc3ccccc23)c(C(=O)OCC)c1N (stereo not drawn) | 110
60 | CCCC(O)Cn1nc(Nc2ccc(OC)cc2)c(C(=O)OCC)c1N (stereo not drawn) | 106
61 | CCOC(=O)c1c(Nc2cccc(C(F)(F)F)c2)nn(CC(O)c2ccccc2)c1N (stereo not drawn) | 122
62 | CCCC(O)Cn1nc(Nc2ccc(Cl)c(Cl)c2)c(C(=O)OCC)c1N (stereo not drawn) | 127

system: SK-MEL-28; assay: Antiproliferative activity against human SK-MEL-28 cells assessed as cell growth at 10 uM incubated for 48 hrs by MTT assay relative to control; assay type: functional; details: read-out: Activity; summary of the method: as §1

Row | SMILES | growth at 10 µM [%]
63 | CCOC(=O)c1c(Nc2ccccc2Cl)nn(CC(O)c2ccccc2)c1N (stereo not drawn) | 136
64 | CCOC(=O)c1c(Nc2ccc(Cl)c(Cl)c2)nn(CC(O)c2ccccc2)c1N (stereo not drawn) | 135
65 | CCCC(O)Cn1nc(Nc2ccccc2Cl)c(C(=O)OCC)c1N (stereo not drawn) | 132
66 | CCCC(O)Cn1nc(Nc2cccc3ccccc23)c(C(=O)OCC)c1N (stereo not drawn) | 103
67 | CCCC(O)Cn1nc(Nc2ccc(OC)cc2)c(C(=O)OCC)c1N (stereo not drawn) | 120
68 | CCOC(=O)c1c(Nc2cccc(C(F)(F)F)c2)nn(CC(O)c2ccccc2)c1N (stereo not drawn) | 124
69 | CCCC(O)Cn1nc(Nc2ccc(Cl)c(Cl)c2)c(C(=O)OCC)c1N (stereo not drawn) | 137

system: HUVEC; assay: Anti-angiogenetic activity in human HUVEC cells assessed as relative tube length at 10 uM incubated for 12 hrs by microscopy; assay type: functional; details: not given; summary of the method: as §2

Row | SMILES | Activity
70 | CCOC(=O)c1c(Nc2ccc(C)cc2)nn(CC(O)c2ccccc2)c1N (stereo not drawn) | 48
71 | CCCC(O)Cn1nc(Nc2cccc3ccccc23)c(C(=O)OCC)c1N (stereo not drawn) | <20

system: not listed separately; assay: Antiproliferative activity against human HUVEC cells assessed as cell growth at 10 uM incubated for 48 hrs by MTT assay relative to control; assay type: toxicity, cell-based; details: read-out: Activity; summary of the method: as §1

Row | SMILES | viability at 48 h, 10 µM [%]
72 | CCOC(=O)c1c(Nc2ccccc2Cl)nn(CC(O)c2ccccc2)c1N (stereo not drawn) | 93
73 | CCOC(=O)c1c(Nc2ccc(Cl)c(Cl)c2)nn(CC(O)c2ccccc2)c1N (stereo not drawn) | 93
74 | CCCC(O)Cn1nc(Nc2ccccc2Cl)c(C(=O)OCC)c1N (stereo not drawn) | 95
75 | CCCC(O)Cn1nc(Nc2cccc3ccccc23)c(C(=O)OCC)c1N (stereo not drawn) | 94
76 | CCCC(O)Cn1nc(Nc2ccc(OC)cc2)c(C(=O)OCC)c1N (stereo not drawn) | 95
77 | CCOC(=O)c1c(Nc2cccc(C(F)(F)F)c2)nn(CC(O)c2ccccc2)c1N (stereo not drawn) | 92
78 | CCCC(O)Cn1nc(Nc2ccc(Cl)c(Cl)c2)c(C(=O)OCC)c1N (stereo not drawn) | 93
